Calls of active or inactive are those of the source. The rule behind the calls is not given here.
Experiments:
[1] = (§1) Cytotoxicity against paclitaxel-sensitive human KB3-1 cells assessed as decrease in cell viability after 72 hrs by neutral red dye assay; type: functional, cell-based; conditions: KB 3-1, 72 h
Method in brief: (§2)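 KB-3-1 head and neck cancer cells kept in D-MEM/F12 with 10% FBS, penicillin/streptomycin, 2 mM L-glutamine, 37 °C, 5% CO2. Seeded 20,000 cells/well, adhered 24 h, then given varying concentrations in triplicate for 72 h. Viable cells took up neutral red (50 μg/ml, 30 min); dye dissolved in 0.5 N HCl with 35% ethanol, absorbance 570 nm.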

KB-V1 = assay: Cytotoxicity against paclitaxel-resistant human KBV1 cells assessed as decrease in cell viability after 72 hrs by neutral red dye assay; type: functional, cell-based
Method in brief: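 KB-V1 cells grown in D-MEM/F12 with 10% FBS, penicillin/streptomycin, 2 mM L-glutamine and vinblastine (1 μg/ml), 37 °C, 5% CO2. Plated at 20,000 cells/well, adhered 24 h, treated with graded concentrations in triplicate for 72 h; neutral red (50 μg/ml, 30 min) uptake, dye extracted in acidic ethanol, read at 570 nm.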

HUVEC [2] = assay: Cytotoxicity against HUVEC assessed as decrease in cell viability after 72 hrs by neutral red dye assay; type: cell-based; conditions: human
Method in brief: (§3)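 HUVECs cultured overnight with or without TPA (100 nM phorbol ester) to induce tissue factor, then plated 20,000 cells/well, adhered 24 h, and exposed to graded drug concentrations for 72 h in triplicate. Viability read by neutral red uptake (50 μg/ml, 30 min, 37 °C), PBS washes, dye extracted in 0.5 N HCl/35% ethanol, absorbance at 570 nm.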

HUVEC [3] = assay: Cytotoxicity against TPA-treated HUVEC assessed as decrease in cell viability after 72 hrs by neutral red dye assay; type: cell-based; conditions: human; method in brief: as §3
KB 3-1 = assay: as §1; type: functional, cell-based; method in brief: as §2

## CC(=O)O[C@H]1C(=O)[C@@]2(C)[C@H]([C@H](OC(=O)c3ccccc3)[C@]3(O)C[C@H](OC(=O)[C@H](O)[C@@H](NC(=O)c4ccccc4)c4ccccc4)C(C)=C1C3(C)C)[C@]1(OC(C)=O)CO[C@@H]1C[C@@H]2O [PACLITAXEL]
[1]
  IC50: 0.0012 µM
KB-V1
  Activity: inactive
HUVEC [2]
  Activity: Active
HUVEC [3]
  Activity: Active

## CC(=O)O[C@H]1C(=O)[C@]2(C)[C@@H](OC(=O)CCC(=O)N[C@@H](Cc3ccccc3)C(=O)N[C@@H](Cc3ccccc3)C(=O)N[C@@H](CCCNC(=N)N)C(=O)CCl)C[C@H]3OC[C@@]3(OC(C)=O)[C@H]2[C@H](OC(=O)c2ccccc2)[C@]2(O)C[C@H](OC(=O)[C@H](O)[C@@H](NC(=O)c3ccccc3)c3ccccc3)C(C)=C1C2(C)C
[1]
  IC50: 0.13 µM
KB 3-1
  Activity: Dose-dependent effect
KB-V1
  Activity: inactive

## CC(=O)O[C@H]1C(=O)[C@@]2(C)[C@H]([C@H](OC(=O)c3ccccc3)[C@]3(O)C[C@H](OC(=O)[C@H](OC(=O)CCC(=O)N[C@@H](Cc4ccccc4)C(=O)N[C@@H](Cc4ccccc4)C(=O)N[C@@H](CCCNC(=N)N)C(=O)CCl)[C@@H](NC(=O)c4ccccc4)c4ccccc4)C(C)=C1C3(C)C)[C@]1(OC(C)=O)CO[C@@H]1C[C@@H]2O
[1]
  IC50: 0.012 µM
KB 3-1
  Activity: Dose-dependent effect
KB-V1
  Activity: inactive
HUVEC [3]
  Activity: Not Active

Reference: ChEMBL document CHEMBL1156152, “Targeted delivery of paclitaxel to tumor cells: synthesis and in vitro evaluation” (J Med Chem, 2010)
